Measured values as given in ChEMBL document CHEMBL4311952, “Discovery and Development of a Series of Pyrazolo[3,4-d]pyridazinone Compounds as the Novel Covalent Fibroblast Growth Factor Receptor Inhibitors by the Rational Drug Design” (J Med Chem, 2019).
≈ marks a conversion by molar mass, not a printed value.

Tests used:
[1] = Kinetic solubility of the compound in pH 7.4 PBS by nephelometric method; assay type: physicochemical; details: read-out: Kinetic_solubility
[2] = MRT in Sprague-Dawley rat at 10 mg/kg, iv by LC-MS/MS analysis; assay type: ADME, organism-based; details: in vivo
Summary of the method: (§1)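 SD rats dosed in 5% DMSO + 5% Tween-80 in 90% saline, IV 10 mg/kg, PO 20 mg/kg or IP 20 mg/kg; blood collected and centrifuged to plasma, which was deproteinized with methanol containing internal standard, diluted and re-centrifuged; concentrations by LC/MS/MS.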

[3] = Clearance in Sprague-Dawley rat at 10 mg/kg, iv by LC-MS/MS analysis; assay type: ADME, organism-based; details: in vivo
Summary of the method: (§2)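 SD rats dosed IV 10 mg/kg, PO 20 mg/kg or IP 20 mg/kg in 5% DMSO + 5% Tween-80 in 90% saline. Blood collected after dosing and spun to plasma. Plasma deproteinized with methanol containing internal standard, centrifuged, diluted with methanol and spun again. Compound in supernatant quantified by LC/MS/MS.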

[4] = AUC (0 to t) in Sprague-Dawley rat at 20 mg/kg, po by LC-MS/MS analysis; assay type: ADME, organism-based; details: in vivo; summary of the method: as §2
[5] = Tmax in Sprague-Dawley rat at 20 mg/kg, po by LC-MS/MS analysis; assay type: ADME, organism-based; details: in vivo; summary of the method: as §1
[6] = Half life in Sprague-Dawley rat at 10 mg/kg, iv by LC-MS/MS analysis; assay type: ADME, organism-based; details: in vivo; summary of the method: as §2
[7] = AUC (0 to t) in Sprague-Dawley rat at 10 mg/kg, iv by LC-MS/MS analysis; assay type: ADME, organism-based; details: in vivo; summary of the method: as §2
[8] = Half life in Sprague-Dawley rat at 20 mg/kg, po by LC-MS/MS analysis; assay type: ADME, organism-based; details: in vivo; summary of the method: as §2
[9] = AUC (0 to infinity) in Sprague-Dawley rat at 10 mg/kg, iv by LC-MS/MS analysis; assay type: ADME, organism-based; set-up: dose 10 mg/kg, time infinity, route intravenous; details: in vivo; summary of the method: as §2
[10] = Oral bioavailability in Sprague-Dawley rat at 20 mg/kg by LC-MS/MS analysis; assay type: ADME, organism-based; details: in vivo; summary of the method: as §1
[11] = MRT in Sprague-Dawley rat at 20 mg/kg, po by LC-MS/MS analysis; assay type: ADME, organism-based; details: in vivo; summary of the method: as §1
[12] = Cmax in Sprague-Dawley rat at 20 mg/kg, po by LC-MS/MS analysis; assay type: ADME, organism-based; set-up: dose 20 mg/kg, route oral; details: in vivo; summary of the method: as §2
[13] = Tmax in Sprague-Dawley rat at 10 mg/kg, iv by LC-MS/MS analysis; assay type: ADME, organism-based; details: in vivo; summary of the method: as §1
[14] = Cmax in Sprague-Dawley rat at 10 mg/kg, iv by LC-MS/MS analysis; assay type: ADME, organism-based; set-up: dose 10 mg/kg, route intravenous; details: in vivo; summary of the method: as §2
[15] = AUC (0 to infinity) in Sprague-Dawley rat at 20 mg/kg, po by LC-MS/MS analysis; assay type: ADME, organism-based; set-up: dose 20 mg/kg, route oral, time infinity; details: in vivo; summary of the method: as §2
[16] = Half life in mouse liver microsomes at 0.1 uM in presence of NADPH by LC-MS/MS analysis; assay type: ADME, Microsome; details: for half-life at 0.1 µM: liver microsomes
Summary of the method: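 Mouse liver microsomes at 0.33 mg/mL protein with 5 mM MgCl2, 0.1 μM compound, 1 mM NADPH, 0.1 M Tris/HCl pH 7.4, final DMSO 0.01%. Pre-warmed 10 min at 37 °C, started with NADPH. Sampled at 0, 7, 17, 30 and 60 min, quenched with methanol, analysed by LC-MS/MS in duplicate. T1/2 = -0.693/k from first-order consumption.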

[17] = Stability in rat blood at 5 uM measured after 5 hrs by LC-MS/MS analysis; assay type: ADME, tissue-based
Summary of the method: (§3)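 Compound at 5 μM in fresh rat blood at 37 °C; samples at 0, 0.5, 1.0, 2.0 and 5.0 h, stopped by methanol protein precipitation; percentage of residual parent measured by LC-MS/MS.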

[18] = AUC (0 to infinity) in Sprague-Dawley rat at 20 mg/kg, ip by LC-MS/MS analysis; assay type: ADME, organism-based; set-up: dose 20 mg/kg, time infinity, route intraperitoneal; details: in vivo; summary of the method: as §2
[19] = Drug metabolism in monkey liver microsomes assessed as amino demethylation at 3 uM measured after 180 mins by UPLC-UV/Q-TOF MS analysis; assay type: ADME, Macaca mulatta, Microsome; details: rhesus monkey, 3 h
[20] = Drug metabolism in rat liver microsomes assessed as oxidation at 3 uM measured after 180 mins by UPLC-UV/Q-TOF MS analysis; assay type: ADME, Microsome; details: 3 h
[21] = Drug metabolism in rat liver microsomes assessed as amino demethylation at 3 uM measured after 180 mins by UPLC-UV/Q-TOF MS analysis; assay type: ADME, Microsome; details: 3 h
Summary of the method: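 Human, mouse, rat, dog or monkey liver fractions (1.0×10^6 cells/mL) in William's medium E (pH 7.4) with 3.0 μM substrate, 37 °C for 180 min. Stopped with equal volume ice-cold acetonitrile. Duplicates pooled per species, spun, dried under nitrogen, reconstituted in acetonitrile/water 10:90. Metabolites profiled by UPLC-UV/Q-TOF MS.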

[22] = Drug metabolism in human liver microsomes assessed as oxidation at 3 uM measured after 180 mins by UPLC-UV/Q-TOF MS analysis; assay type: ADME, Microsome; details: 3 h
[23] = AUC (0 to t) in Sprague-Dawley rat at 20 mg/kg, ip by LC-MS/MS analysis; assay type: ADME, organism-based; details: in vivo; summary of the method: as §2
[24] = Tmax in Sprague-Dawley rat at 20 mg/kg, ip by LC-MS/MS analysis; assay type: ADME, organism-based; details: in vivo; summary of the method: as §1
[25] = Drug metabolism in dog liver microsomes assessed as oxidation at 3 uM measured after 180 mins by UPLC-UV/Q-TOF MS analysis; assay type: ADME, Canis lupus familiaris, Microsome; details: 3 h
[26] = Drug metabolism in mouse liver microsomes assessed as oxidation at 3 uM measured after 180 mins by UPLC-UV/Q-TOF MS analysis; assay type: ADME, Microsome; details: 3 h
[27] = MRT in Sprague-Dawley rat at 20 mg/kg, ip by LC-MS/MS analysis; assay type: ADME, organism-based; details: in vivo; summary of the method: as §1
[28] = Drug metabolism in human liver microsomes assessed as amino demethylation at 3 uM measured after 180 mins by UPLC-UV/Q-TOF MS analysis; assay type: ADME, Microsome; details: 3 h
[29] = Stability in rat blood assessed as parent compound remaining at 5 uM measured after 5 hrs by LC-MS/MS analysis; assay type: ADME, tissue-based; details: read-out: Stability; summary of the method: as §3
[30] = Volume of distribution at steady state in Sprague-Dawley rat at 10 mg/kg, iv by LC-MS/MS analysis; assay type: ADME, organism-based; details: in vivo; summary of the method: as §1
[31] = Drug metabolism in mouse liver microsomes at 3 uM measured after 180 mins by UPLC-UV/Q-TOF MS analysis; assay type: ADME, Microsome; details: 3 h
[32] = Cmax in Sprague-Dawley rat at 20 mg/kg, ip by LC-MS/MS analysis; assay type: ADME, organism-based; set-up: dose 20 mg/kg, route intraperitoneal; details: in vivo; summary of the method: as §2
[33] = Drug metabolism in mouse liver microsomes assessed as amino demethylation at 3 uM measured after 180 mins by UPLC-UV/Q-TOF MS analysis; assay type: ADME, Microsome; details: 3 h
[34] = Drug metabolism in dog liver microsomes assessed as amino demethylation at 3 uM measured after 180 mins by UPLC-UV/Q-TOF MS analysis; assay type: ADME, Canis lupus familiaris, Microsome; details: 3 h
[35] = Drug metabolism in monkey liver microsomes assessed as oxidation at 3 uM measured after 180 mins by UPLC-UV/Q-TOF MS analysis; assay type: ADME, Macaca mulatta, Microsome; details: rhesus monkey, 3 h
[36] = Half life in Sprague-Dawley rat at 20 mg/kg, ip by LC-MS/MS analysis; assay type: ADME, organism-based; details: in vivo; summary of the method: as §2

In the case of CC(=O)c1ccccc1O, the solubility kinetic [1] is reported as 50 µM (≈ 6.81 µg/mL).
Compound C=CC(=O)Nc1ccc(-n2nc3c(=O)[nH]nc(N)c3c2-c2oc3ccc(C)cc3c2C)cc1 has an MRT ([2]; Sprague-Dawley, read-out: MRT) of 5.04 h, a clearance ([3]; Sprague-Dawley) of 143 mL/min/kg and a solubility kinetic [1] of 20 µM (≈ 8.81 µg/mL). For the same compound, the AUC(0-t) [4] was 6.4 ng·h/mL, the Tmax [5] was 0.861 h and the half-life [6] was 6.25 h. The AUC(0-t) [7] was 1090 ng·h/mL, the half-life [8] was 1.77 h and the AUC(0-inf) [9] was 1270 ng·h/mL. For the same compound, the bioavailability [10] was 0.29%, the MRT [11] was 2.17 h and the Cmax [12] was 12.9 ng/mL. For the same compound, the Tmax [13] was 4.98 min, the Cmax [14] was 1880 ng/mL and the AUC(0-inf) [15] was 6.4 ng·h/mL. It also gave a half-life at 0.1 µM [16] of 0.517 h.
Cc1ccc2oc(-c3c4c(N)n[nH]c(=O)c4nn3-c3ccc(NC(=O)/C=C/CN4CCOCC4)cc3)c(C)c2c1 showed a solubility kinetic [1] of 50 µM (≈ 27 µg/mL).
C=CC(=O)Nc1ccc(-n2nc3c(=O)[nH]nc(N)c3c2-c2oc3ccc(Cl)cc3c2C)cc1 showed a solubility kinetic [1] of 20 µM (≈ 9.22 µg/mL) and a half-life at 0.1 µM [16] of 0.483 h.
For Cc1ccc2oc(-c3c4c(N)n[nH]c(=O)c4nn3-c3ccc(NC(=O)/C=C/CN(C)C)cc3)c(C)c2c1, the solubility kinetic [1] was 50 µM (≈ 24.9 µg/mL), the Stability [17] was “Stable” and the half-life at 0.1 µM [16] was 1.05 h.
With Cc1c(-c2c3c(N)n[nH]c(=O)c3nn2-c2ccc(NC(=O)/C=C/CN(C)C)cc2)oc2ccc(Cl)cc12 the AUC(0-inf) [18] was 17000 ng·h/mL, the Drug metabolism [19] was “Metabolite_Detected” and the MRT [2] was 1.64 h. The CL [3] was 37.8 mL/min/kg, the Drug metabolism [20] was “Metabolite_Detected” and the solubility kinetic [1] was 200 µM (≈ 104 µg/mL). The Drug metabolism [21] was “Metabolite_Detected”, the AUC(0-t) [4] was 32.6 ng·h/mL and the Drug metabolism [22] was “Metabolite_Detected”. It also gave a Tmax [5] of 0.5 h, an AUC(0-t) [23] of 16800 ng·h/mL and a half-life [6] of 8.55 h. For the same compound, the Tmax [24] was 0.5 h, the Drug metabolism [25] was “Metabolite_Detected” and the AUC(0-t) [7] was 4310 ng·h/mL. The half-life [8] was 21.6 h, the Drug metabolism [26] was “Metabolite_Detected” and the MRT [27] was 3.3 h. For the same compound, the AUC(0-inf) [9] was 4410 ng·h/mL, the bioavailability [10] was 0% and the Drug metabolism [28] was “Metabolite_Detected”. For the same compound, the remaining at 5 h, 5 µM [29] was 20%, the Vdss [30] was 28 L/kg and the Drug metabolism [31] was 20%. For the same compound, the MRT [11] was 7.33 h, the Cmax [32] was 5040 ng/mL and the Cmax [12] was 7.3 ng/mL. The Drug metabolism [33] was “Metabolite_Detected”, the Drug metabolism [34] was “Metabolite_Detected” and the Drug metabolism [35] was “Metabolite_Detected”. The half-life [36] was 4.63 h, the AUC(0-inf) [15] was 51.5 ng·h/mL and the t1/2 ([16]; microsomes, 0.1 µM) was 1.72 h.
With Cc1c(-c2c3c(N)n[nH]c(=O)c3nn2-c2ccc(NC(=O)/C=C/CN(C)C)cc2)oc2ccc(Br)cc12 the solubility kinetic [1] was 50 µM (≈ 28.1 µg/mL).
For CC(=O)c1cc(Br)ccc1O, the solubility kinetic [1] was 50 µM (≈ 10.8 µg/mL).
